The values below come from article PMC5487498 (World Journal of Gastroenterology, 2017).

Holding throughout (experiment): MTS cell proliferation/viability assay
One experiment relates to 3T3. Format: cell-based, murine. The settings on record: read-out: IC50 3T3, 72 h incubation, non-cancer fibroblasts. The essentials: (§1)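 Cells were seeded at 10 × 10^3 cells/well and exposed 24 h later to test compound at 100, 50, 10, 5, 1 and 0.1 μmol/L for 72 h. MTS was then added for 2 h and absorbance read at 490 nm, with untreated control taken as 100%. HCT116 was grown in RPMI 1640; Caco-2 and murine 3T3 fibroblasts in high-glucose DMEM with pyruvate, 10% FBS and penicillin/streptomycin, at 37 °C and 5% CO2.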

A further experiment has as its system HCT116. Type of experiment: cell-based, human. The settings on record: read-out: IC50 HCT116, 72 h incubation. A digest of the protocol: as §1
Another experiment relates to CaCo-2. Format: cell-based, human. The following applies: read-out: IC50 CaCo-2, 72 h incubation. A digest of the protocol: as §1

On to `CC(C)(C)OC(=O)N1c2ccccc2C2(CN=C(Nc3ccc(C(F)(F)F)cc3)S2)C1N1CCCCC1` (racemic) [Compound K-471, trans-(±)-1-(terc-buthoxycarbonyl)-2-(1-piperidyl)-2’-(4-trifluoromethylphenylamino)spiro{indoline-3,5’-[4’,5’]dihydrothiazol}], for which the IC50 in the experiment on 3T3, with HCT116 and in the experiment with CaCo-2 was more than 100 µM in each case.
As to `COn1cc(CNC(=O)SC)c2cc(F)ccc21` [Compound K-459, 5-fluoro-1-methoxybrassitin], the IC50 in the experiment on 3T3, with HCT116 and in the experiment with CaCo-2 was more than 100 µM in each case.
For `CC(C)(C)OC(=O)N1c2ccccc2C2(CN=C(Nc3ccc(Cl)cc3)S2)C1N1CCCCC1` (racemic) [Compound K-467, trans-(±)-1-(terc-buthoxycarbonyl)-2-(1-piperidyl)-2’-(4-chlorophenylamino)spiro{indoline-3,5’-[4’,5’]dihydrothiazol}], the IC50 with 3T3, with HCT116 and in the experiment with CaCo-2 was more than 100 µM each time.
On to `COC1N(OC)c2ccccc2C12CN=C(Nc1ccc(C(F)(F)F)cc1)S2` (racemic) [Compound K-452, (±)-cis-1,2-dimethoxy-2’-(4-trifluoromethylphenylamino)spiro{indoline-3,5’[4’,5’]dihydrothiazol}], for which the IC50 in the experiment on 3T3, in the experiment on HCT116 and in the experiment on CaCo-2 was more than 100 µM each time.
Turning to `COC1N(OC)c2ccc(F)cc2C12CN=C(SC)S2` (racemic) [Compound K-462, (±)-cis-5-fluoro-1-methoxyspirobrassinolmethylether], the IC50 with 3T3, with HCT116 and in the experiment with CaCo-2 was more than 100 µM each time.
As to `CON1C(=O)C2(CN=C(Nc3ccc(Br)cc3)S2)c2ccccc21` (racemic) [Compound K-463, (±)-1-methoxy-2’-(4-bromophenylamino)spiro{indoline-3,5’-[4’,5’]-dihydrothiazol}-2-one], the values for the IC50 in the experiment on 3T3, with HCT116 and with CaCo-2 were 61.1 ± 2.25 µM, 33 ± 2.67 µM and 74.18 ± 0.001 µM, respectively.
Regarding `CON1C(=O)C2(CN=C(Nc3ccc(C)cc3)S2)c2ccccc21` (racemic) [Compound K-466, (±)-1-methoxy-2’-(4-methylphenylamino)spiro{indoline-3,5’-[4’,5’]-dihydrothiazol}-2-one], the half-inhibitory concentration (IC50) in the experiment on 3T3, in the experiment with HCT116 and in the experiment on CaCo-2 was more than 100 µM throughout.
As for `CSC(=O)NCc1c[nH]c2ccc(F)cc12` [Compound K-455, 5-fluorobrassitin], the IC50 in the experiment on 3T3, with HCT116 and in the experiment with CaCo-2 was more than 100 µM throughout.
Regarding `CON1C(=O)C2(CN=C(Nc3ccc(C(F)(F)F)cc3)S2)c2ccccc21` (racemic) [Compound K-465, (±)-1-methoxy-2’-(4-trifluoromethylphenylamino)spiro{indoline-3,5’-[4’,5’]-dihydrothiazol}-2-one], the 50% inhibitory concentration (IC50) was 34.9 ± 2.01 µM in the experiment on 3T3, 33.7 ± 2.78 µM in the experiment with HCT116 and 35.7 ± 6.49 µM with CaCo-2.
